Source: ChEMBL document CHEMBL1135891, “Development of long-acting dopamine transporter ligands as potential cocaine-abuse therapeutic agents: chiral hydroxyl-containing derivatives of 1-[2-[bis(4-fluorophenyl)methoxy]ethyl]-4-(3-phenylpropyl)piperazine and 1-[2-(diphenylmethoxy)ethyl]-4-(3-phenylpropyl)piperazine” (J Med Chem, 2002)

Legend:
[1] = target: Sodium-dependent serotonin transporter (Rattus norvegicus, UniProt P31652); experiment: Binding affinity for serotonin transporter
Outline: (§1)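 [125I]RTI-55 competition binding. Drugs and blockers in 55.2 mM sodium phosphate buffer pH 7.4 with 1 mg/mL BSA. Radioligand in the same buffer with chymostatin, leupeptin, EDTA and EGTA. Triplicate incubation for 18–24 h at 4 °C to equilibrium. Filtered over GF/B filters presoaked in 2% polyethylenimine, washed with ice-cold Tris-HCl/NaCl pH 7.4. Ki derived.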

[2] = target: Sodium-dependent dopamine transporter (Rattus norvegicus, UniProt P23977); experiment: Binding affinity for dopamine transporter; outline: as §1
Sodium-dependent dopamine transporter, sequence (P23977 whole entry): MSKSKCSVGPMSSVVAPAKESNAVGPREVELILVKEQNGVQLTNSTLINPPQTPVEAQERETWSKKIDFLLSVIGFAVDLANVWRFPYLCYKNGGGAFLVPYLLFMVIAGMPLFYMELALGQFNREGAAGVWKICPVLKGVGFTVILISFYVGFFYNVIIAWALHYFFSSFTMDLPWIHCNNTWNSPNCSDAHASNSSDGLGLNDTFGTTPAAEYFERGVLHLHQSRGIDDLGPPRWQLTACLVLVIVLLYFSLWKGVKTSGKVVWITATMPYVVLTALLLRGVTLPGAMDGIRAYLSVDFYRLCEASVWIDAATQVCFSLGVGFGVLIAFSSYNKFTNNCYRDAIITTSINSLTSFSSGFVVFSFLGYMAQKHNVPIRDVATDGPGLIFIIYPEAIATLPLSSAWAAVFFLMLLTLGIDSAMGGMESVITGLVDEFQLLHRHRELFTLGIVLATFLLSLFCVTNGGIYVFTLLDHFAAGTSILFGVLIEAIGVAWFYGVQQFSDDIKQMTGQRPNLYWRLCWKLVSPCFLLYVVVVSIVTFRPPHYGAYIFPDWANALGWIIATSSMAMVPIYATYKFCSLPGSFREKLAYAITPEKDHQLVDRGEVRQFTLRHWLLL

[3] = target: Monoamine transporters; serotonin & dopamine (Rattus norvegicus) (UniProt P31652+P23977); experiment: Selectivity ratio for serotonin transporter to dopamine transporter; format: protein assay
Monoamine transporters; serotonin & dopamine (Rattus norvegicus), sequence (P23977 whole entry, looked up): as the sequence (P23977 whole entry) above
Monoamine transporters; serotonin & dopamine (Rattus norvegicus), sequence (P31652 whole entry, looked up): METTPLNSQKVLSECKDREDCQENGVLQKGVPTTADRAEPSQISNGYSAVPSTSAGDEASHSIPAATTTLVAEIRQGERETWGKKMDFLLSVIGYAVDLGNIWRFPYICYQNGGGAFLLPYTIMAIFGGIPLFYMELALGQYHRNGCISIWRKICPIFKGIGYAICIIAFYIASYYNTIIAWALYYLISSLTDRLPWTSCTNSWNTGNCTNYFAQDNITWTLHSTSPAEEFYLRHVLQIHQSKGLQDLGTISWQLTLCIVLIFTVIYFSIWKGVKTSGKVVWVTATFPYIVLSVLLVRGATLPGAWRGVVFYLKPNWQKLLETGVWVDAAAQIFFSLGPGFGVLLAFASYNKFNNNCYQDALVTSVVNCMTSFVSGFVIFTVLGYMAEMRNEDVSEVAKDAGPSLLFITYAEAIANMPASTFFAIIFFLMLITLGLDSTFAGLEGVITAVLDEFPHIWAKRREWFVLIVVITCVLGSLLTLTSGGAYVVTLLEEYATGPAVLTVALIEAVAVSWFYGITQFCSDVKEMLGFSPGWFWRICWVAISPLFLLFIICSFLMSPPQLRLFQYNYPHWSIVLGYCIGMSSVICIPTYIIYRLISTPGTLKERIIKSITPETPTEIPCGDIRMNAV

Rattus norvegicus = experiment: Dopamine (DA) reuptake inhibition properties of in vivo extracellular dopamine (ECDA) levels in rat nucleus accumbens microdialysis assay, at […]; format: functional
Outline: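 Male Sprague–Dawley rats (300–450 g), conscious and freely moving, with jugular catheters and nucleus accumbens probes (2 mm exchange surface). Single iv doses (as salt) of drug or saline vehicle given after three baseline samples. Dialysate taken every 20 min for 2 h, DA by microbore HPLC-EC. Values are pg/5 µL, mean ± SEM, n = 4–5 rats/group. Repeated-measures ANOVA.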

Sodium-dependent serotonin transporter, sequence (P31652 whole entry): as the sequence (P31652 whole entry, looked up) above

Fc1ccc(C(OCCN2CCN(CCc3ccccc3)CC2)c2ccc(F)cc2)cc1
Ki [1]: 36 nM
Ki [2]: 8 nM
Ratio [3]: 5

O[C@H](Cc1ccccc1)CN1CCN(CCOC(c2ccc(F)cc2)c2ccc(F)cc2)CC1
Ki [1]: 160 nM
Ki [2]: 12 nM
DA level (Rattus norvegicus): 1.73 pg 5ul-1
Ratio [3]: 13

O[C@H](CN1CCN(CCOC(c2ccccc2)c2ccccc2)CC1)c1ccccc1
Ki [1]: 1400 nM
Ki [2]: 30 nM
Ratio [3]: 47

O[C@@H](Cc1ccccc1)CN1CCN(CCOC(c2ccccc2)c2ccccc2)CC1
Ki [1]: 2160 nM
Ki [2]: 2.3 nM
Ratio [3]: 939

OC(Cc1ccccc1)CN1CCN(CCOC(c2ccc(F)cc2)c2ccc(F)cc2)CC1 (racemic)
Ki [1]: 120 nM
Ki [2]: 2.3 nM
Ratio [3]: 52

OCC(c1ccccc1)N1CCN(CCOC(c2ccc(F)cc2)c2ccc(F)cc2)CC1 (racemic)
Ki [1]: 2500 nM
Ki [2]: 48 nM
Ratio [3]: 52

O[C@@H](CN1CCN(CCOC(c2ccc(F)cc2)c2ccc(F)cc2)CC1)c1ccccc1
Ki [1]: 13 nM
Ki [2]: 26 nM
Ratio [3]: 0.5

O[C@@H](Cc1ccccc1)CN1CCN(CCOC(c2ccc(F)cc2)c2ccc(F)cc2)CC1
Ki [1]: 230 nM
Ki [2]: 0.75 nM
DA level (Rattus norvegicus): 1.73 pg 5ul-1
Ratio [3]: 307

O[C@@H](CN1CCN(CCOC(c2ccccc2)c2ccccc2)CC1)c1ccccc1
Ki [1]: 330 nM
Ki [2]: 170 nM
Ratio [3]: 2

O[C@H](CN1CCN(CCOC(c2ccc(F)cc2)c2ccc(F)cc2)CC1)c1ccccc1
Ki [1]: 77 nM
Ki [2]: 11 nM
Ratio [3]: 7

O[C@H](Cc1ccccc1)CN1CCN(CCOC(c2ccccc2)c2ccccc2)CC1
Ki [1]: 1800 nM
Ki [2]: 25 nM
Ratio [3]: 72

OCC(c1ccccc1)N1CCN(CCOC(c2ccccc2)c2ccccc2)CC1 (racemic)
Ki [1]: 3800 nM
Ki [2]: 120 nM
Ratio [3]: 32
